Measured values published in ChEMBL document CHEMBL1157912, “Impact of nature and length of linker incorporated in agonists on toll-like receptor 9-mediated immune responses” (J Med Chem, 2010).

How the values were obtained:
[1] = molecular target: T1, Toll-like receptor 9 (Homo sapiens) (UniProt Q9NR96); assay: Induction of TLR9-mediated immune stimulation in human PBMC assessed as IL12 production at 10 ug/ml after 24 hrs by luminex multiplex assay (RVb = 0.00 ng/ml)
T1 sequence (whole entry): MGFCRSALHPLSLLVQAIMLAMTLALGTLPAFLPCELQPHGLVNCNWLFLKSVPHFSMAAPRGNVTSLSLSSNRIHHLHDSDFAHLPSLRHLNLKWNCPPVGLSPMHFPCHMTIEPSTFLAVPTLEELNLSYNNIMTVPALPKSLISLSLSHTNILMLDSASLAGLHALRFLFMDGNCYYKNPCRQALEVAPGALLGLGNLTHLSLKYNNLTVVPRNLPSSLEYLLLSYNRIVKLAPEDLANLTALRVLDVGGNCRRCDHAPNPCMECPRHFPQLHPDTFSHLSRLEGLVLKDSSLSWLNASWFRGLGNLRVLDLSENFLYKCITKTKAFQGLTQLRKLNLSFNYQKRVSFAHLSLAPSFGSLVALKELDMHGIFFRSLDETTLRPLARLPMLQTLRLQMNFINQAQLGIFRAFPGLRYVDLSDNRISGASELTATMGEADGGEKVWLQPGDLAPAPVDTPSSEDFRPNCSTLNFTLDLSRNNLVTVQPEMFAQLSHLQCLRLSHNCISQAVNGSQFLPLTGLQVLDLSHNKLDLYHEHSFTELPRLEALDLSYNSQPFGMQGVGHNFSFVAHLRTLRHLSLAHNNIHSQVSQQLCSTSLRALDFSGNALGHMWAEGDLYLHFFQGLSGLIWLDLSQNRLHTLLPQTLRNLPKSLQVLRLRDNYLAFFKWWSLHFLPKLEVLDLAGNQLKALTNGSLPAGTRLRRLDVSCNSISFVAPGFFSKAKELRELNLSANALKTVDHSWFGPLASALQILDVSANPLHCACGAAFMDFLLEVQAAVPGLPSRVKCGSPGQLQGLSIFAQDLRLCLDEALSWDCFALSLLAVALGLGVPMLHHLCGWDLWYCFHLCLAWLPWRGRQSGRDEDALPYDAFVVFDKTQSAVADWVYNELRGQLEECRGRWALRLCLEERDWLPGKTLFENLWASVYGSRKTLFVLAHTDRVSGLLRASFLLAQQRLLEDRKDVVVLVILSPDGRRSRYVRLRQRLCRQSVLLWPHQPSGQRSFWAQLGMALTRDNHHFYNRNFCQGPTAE

[2] = molecular target: T1, Toll-like receptor 9 (Homo sapiens); assay: Induction of TLR9-mediated immune stimulation in human PBMC assessed as MIP1beta production at 10 ug/ml after 24 hrs by luminex multiplex assay (RVb = 0.03 +/- 0.02 ng/ml)
[3] = molecular target: T1, Toll-like receptor 9 (Homo sapiens); assay: Induction of TLR9-mediated immune stimulation in human PBMC assessed as IL6 production at 10 ug/ml after 24 hrs by luminex multiplex assay (RVb = 0.01 ng/ml)
[4] = molecular target: T2, Toll-like receptor 9 (Mus musculus) (UniProt Q9EQU3); assay: Induction of TLR9-mediated IL6 production in C57BL/6 mouse spleen cells after 24 hrs by ELISA; assay type: cell-based
T2 sequence (whole entry): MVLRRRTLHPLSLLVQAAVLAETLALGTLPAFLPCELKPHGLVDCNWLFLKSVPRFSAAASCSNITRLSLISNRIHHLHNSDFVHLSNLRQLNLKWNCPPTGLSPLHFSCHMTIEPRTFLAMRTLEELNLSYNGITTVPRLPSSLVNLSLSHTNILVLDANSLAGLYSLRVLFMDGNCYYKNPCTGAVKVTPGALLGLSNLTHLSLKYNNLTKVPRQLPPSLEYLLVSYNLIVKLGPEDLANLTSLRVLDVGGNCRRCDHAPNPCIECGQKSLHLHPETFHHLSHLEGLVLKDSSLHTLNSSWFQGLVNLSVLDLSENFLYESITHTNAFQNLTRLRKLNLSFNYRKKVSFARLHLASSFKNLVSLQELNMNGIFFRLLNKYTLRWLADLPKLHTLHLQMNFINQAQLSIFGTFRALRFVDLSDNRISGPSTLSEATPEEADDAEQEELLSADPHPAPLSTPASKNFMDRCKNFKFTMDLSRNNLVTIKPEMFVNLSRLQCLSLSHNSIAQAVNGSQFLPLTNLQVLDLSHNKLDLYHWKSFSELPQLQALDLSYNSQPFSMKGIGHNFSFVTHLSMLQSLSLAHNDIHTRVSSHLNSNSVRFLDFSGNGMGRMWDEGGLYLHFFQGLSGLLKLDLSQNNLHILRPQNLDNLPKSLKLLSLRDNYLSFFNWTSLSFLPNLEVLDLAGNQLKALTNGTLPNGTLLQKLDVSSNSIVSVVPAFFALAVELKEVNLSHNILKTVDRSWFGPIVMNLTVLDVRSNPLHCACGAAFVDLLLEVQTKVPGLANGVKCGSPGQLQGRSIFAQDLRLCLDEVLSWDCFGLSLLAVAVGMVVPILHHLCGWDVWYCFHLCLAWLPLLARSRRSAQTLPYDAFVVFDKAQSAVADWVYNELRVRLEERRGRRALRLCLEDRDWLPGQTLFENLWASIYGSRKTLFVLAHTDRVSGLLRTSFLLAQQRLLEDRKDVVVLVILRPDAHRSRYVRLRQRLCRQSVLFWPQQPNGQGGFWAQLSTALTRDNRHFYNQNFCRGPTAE
In short: (§1)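 C57BL/6 mouse spleen cells were cultured with agonists at 0.1, 0.3, 1, 3 and 10 μg/mL for 24 h. Secreted IL-12 and IL-6 in the supernatants were measured by ELISA. Values are averages of triplicate wells from one representative of at least two independent experiments.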

[5] = molecular target: T1, Toll-like receptor 9 (Homo sapiens); assay: Induction of TLR9-mediated immune stimulation in human PBMC assessed as MIP1alpha production at 2 ug/ml after 24 hrs by luminex multiplex assay (RVb = 0.01 ng/ml)
[6] = molecular target: T2, Toll-like receptor 9 (Mus musculus); assay: Induction of TLR9-mediated IL12 production in C57BL/6 mouse spleen cells after 24 hrs by ELISA; assay type: cell-based; in short: as §1
[7] = molecular target: T1, Toll-like receptor 9 (Homo sapiens); assay: Induction of TLR9-mediated human B cell proliferation assessed as [3H]thymidine uptake after 56 hrs by scintillation counting
In short: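 B cells were purified from human PBMCs (healthy volunteers), about 1 × 10⁵ cells, and stimulated with various agonist concentrations for 56 h. Cells were then pulsed with 0.75 μCi [³H]-thymidine and harvested 16 h later. Incorporation was counted by scintillation and reported as cpm.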

[8] = molecular target: T1, Toll-like receptor 9 (Homo sapiens); assay: Induction of TLR9-mediated immune stimulation in human PBMC assessed as MCP1 production at 10 ug/ml after 24 hrs by luminex multiplex assay (RVb = 0.08 +/- 0.02 ng/ml)
[9] = molecular target: T1, Toll-like receptor 9 (Homo sapiens); assay: Induction of TLR9-mediated immune stimulation in human PBMC assessed as MIP1alpha production at 10 ug/ml after 24 hrs by luminex multiplex assay (RVb = 0.01 ng/ml)
[10] = molecular target: T1, Toll-like receptor 9 (Homo sapiens); assay: Induction of TLR9-mediated immune stimulation in human PBMC assessed as IP10 production at 2 ug/ml after 24 hrs by luminex multiplex assay (RVb = 0.00 ng/ml)

| Structure (SMILES) | Activity [1] | Activity [2] | Activity [3] | Activity [4] | Activity [5] | Activity [6] | Activity [7] | Activity [8] | Activity [9] | Activity [10] |
| --- | --- | --- | --- | --- | --- | --- | --- | --- | --- | --- |
| Cc1cn([C@H]2C[C@H](OCC(O)COP(=O)(S)O[C@H]3C[C@H](n4cc(C)c(=O)[nH]c4=O)O[C@@H]3COP(=O)(S)O[C@H]3[C@@H](O)[C@H](n4ccc(N)nc4=O)O[C@@H]3COP(=O)(S)O[C@H]3C[C@H](n4cc(C)c(=O)[nH]c4=O)O[C@@H]3COP(=O)(S)O[C@H]3C[C@H](n4cc(C)c(=O)[nH]c4=O)O[C@@H]3COP(=O)(S)O[C@H]3C[C@H](n4ccc5c(=O)[nH]c(N)nc54)O[C@@H]3COP(=O)(S)O[C@H]3[C@@H](O)[C@H](n4ccc(N)nc4=O)O[C@@H]3COP(=O)(S)O[C@H]3C[C@H](n4cc(C)c(=O)[nH]c4=O)O[C@@H]3COP(=O)(S)O[C@H]3[C@@H](O)[C@H](n4cnc5c(=O)[nH]c(N)nc54)O[C@@H]3COP(=O)(S)O[C@H]3C[C@H](n4cc(C)c(=O)[nH]c4=O)O[C@@H]3COP(=O)(S)O[C@H]3[C@@H](O)[C@H](n4ccc(N)nc4=O)O[C@@H]3COP(=O)(S)O[C@H]3C[C@H](n4cc(C)c(=O)[nH]c4=O)O[C@@H]3CO)[C@@H](COP(=O)(S)O[C@H]3[C@@H](O)[C@H](n4ccc(N)nc4=O)O[C@@H]3COP(=O)(S)O[C@H]3C[C@H](n4cc(C)c(=O)[nH]c4=O)O[C@@H]3COP(=O)(S)O[C@H]3C[C@H](n4cc(C)c(=O)[nH]c4=O)O[C@@H]3COP(=O)(S)O[C@H]3C[C@H](n4ccc5c(=O)[nH]c(N)nc54)O[C@@H]3COP(=O)(S)O[C@H]3[C@@H](O)[C@H](n4ccc(N)nc4=O)O[C@@H]3COP(=O)(S)O[C@H]3C[C@H](n4cc(C)c(=O)[nH]c4=O)O[C@@H]3COP(=O)(S)O[C@H]3[C@@H](O)[C@H](n4cnc5c(=O)[nH]c(N)nc54)O[C@@H]3COP(=O)(S)O[C@H]3C[C@H](n4cc(C)c(=O)[nH]c4=O)O[C@@H]3COP(=O)(S)O[C@H]3[C@@H](O)[C@H](n4ccc(N)nc4=O)O[C@@H]3COP(=O)(S)O[C@H]3C[C@H](n4cc(C)c(=O)[nH]c4=O)O[C@@H]3CO)O2)c(=O)[nH]c1=O (some centres undefined) | 0.17 ng/mL | 1.41 ng/mL | 0.5 ng/mL | Dose-dependent effect | 0.05 ng/mL | Dose-dependent effect | Dose-dependent effect | 1.88 ng/mL | 0.37 ng/mL | 0.03 ng/mL |
| Cc1cn([C@H]2C[C@H](OCC(O)COP(=O)(S)O[C@H]3C[C@H](n4cc(C)c(=O)[nH]c4=O)O[C@@H]3COP(=O)(S)O[C@H]3[C@@H](O)[C@H](n4ccc(N)nc4=O)O[C@@H]3COP(=O)(S)O[C@H]3[C@@H](O)[C@H](n4cnc5c(N)ncnc54)O[C@@H]3COP(=O)(S)O[C@H]3[C@@H](O)[C@H](n4cnc5c(N)ncnc54)O[C@@H]3COP(=O)(S)O[C@H]3[C@@H](O)[C@H](n4ccc(N)nc4=O)O[C@@H]3COP(=O)(S)O[C@H]3[C@@H](O)[C@H](n4ccc(N)nc4=O)O[C@@H]3COP(=O)(S)O[C@H]3[C@@H](O)[C@H](n4cnc5c(N)ncnc54)O[C@@H]3COP(=O)(S)O[C@H]3[C@@H](O)[C@H](n4ccc(N)nc4=O)O[C@@H]3COP(=O)(S)O[C@H]3[C@@H](O)[C@H](n4cnc5c(N)ncnc54)O[C@@H]3COP(=O)(S)O[C@H]3[C@@H](O)[C@H](n4ccc(N)nc4=O)O[C@@H]3COP(=O)(S)O[C@H]3[C@@H](O)[C@H](n4cnc5c(N)ncnc54)O[C@@H]3CO)[C@@H](COP(=O)(S)O[C@H]3[C@@H](O)[C@H](n4ccc(N)nc4=O)O[C@@H]3COP(=O)(S)O[C@H]3[C@@H](O)[C@H](n4cnc5c(N)ncnc54)O[C@@H]3COP(=O)(S)O[C@H]3[C@@H](O)[C@H](n4cnc5c(N)ncnc54)O[C@@H]3COP(=O)(S)O[C@H]3[C@@H](O)[C@H](n4ccc(N)nc4=O)O[C@@H]3COP(=O)(S)O[C@H]3[C@@H](O)[C@H](n4ccc(N)nc4=O)O[C@@H]3COP(=O)(S)O[C@H]3[C@@H](O)[C@H](n4cnc5c(N)ncnc54)O[C@@H]3COP(=O)(S)O[C@H]3[C@@H](O)[C@H](n4ccc(N)nc4=O)O[C@@H]3COP(=O)(S)O[C@H]3[C@@H](O)[C@H](n4cnc5c(N)ncnc54)O[C@@H]3COP(=O)(S)O[C@H]3[C@@H](O)[C@H](n4ccc(N)nc4=O)O[C@@H]3COP(=O)(S)O[C@H]3[C@@H](O)[C@H](n4cnc5c(N)ncnc54)O[C@@H]3CO)O2)c(=O)[nH]c1=O (some centres undefined) | 0.05 ng/mL | 0.15 ng/mL | 0.03 ng/mL | Dose-dependent effect | 0.04 ng/mL | Dose-dependent effect | – | 0.37 ng/mL | 0.07 ng/mL | 0.01 ng/mL |
